Our source for the Activity, inhibition in vivo and IC50 values is ChEMBL document CHEMBL4017491, “Phthalazino[1,2-b]quinazolinones as p53 Activators: Cell Cycle Arrest, Apoptotic Response and Bak-Bcl-xl Complex Reorganization in Bladder Cancer Cells” (J Med Chem, 2017).

SMILES strings stand for the structures. Active and inactive are the calls of the source. No cut-off for these calls is given here.

For data set [1], the system named is Escherichia coli. In words: Induction of conformational change in Escherichia coli pBR322 DNA at 1 to 10 uM after 1 hr by DNA relaxation assay. The method, boiled down: (§1)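 Plasmid pBR322 incubated 1 h with 1–10 μM in 5 mM Tris-HCl, 50 mM NaCl, pH 7.2. Samples run on 1.5% agarose and stained with 0.5 μg/mL ethidium bromide. Lane controls: 1% DMSO (negative) and ethidium bromide (positive).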

Data set [2] relates to T-24. Put plainly: Induction of apoptosis in human T24 cells assessed as late apoptotic cells at 5 uM by Annexin V-FITC/propidium iodide based flow cytometric analysis (reference value: 0.193%). The format is functional. (In flow cytometry, cells or beads pass a laser one at a time.)
In data set [3] the test system is T-24. In words: Effect on Bcl-xl protein expression in human T24 cells at 1 to 10 uM after 24 hrs by Western bot method. The data set is classed as functional, cell-based. The method, boiled down:
(§2)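 T24 cells, 3 × 10^5 per well, grown to 85−95% confluence, then exposed to 0−10 μM for 24 h. Whole-cell extracts in sample buffer run on SDS-polyacrylamide gels and transferred to nitrocellulose. Blots probed with primary antibodies and AP-linked anti-rabbit IgG, detected by ECL. Blots stripped and reprobed for β-actin as loading control.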

Data set [4] deals with T-24. Put plainly: Cell cycle arrest in human T24 cells assessed as effect on CDK4 expression up to 10 uM after 24 hrs by Western blot analysis. The format is functional, cell-based. The method, boiled down:
as §2
(A western blot detects proteins with antibodies after separation by electrophoresis.)

In data set [5] the target is Cellular tumor antigen p53 (Homo sapiens) (UniProt P04637). In words: Activation of p53 in human T24 cells assessed as decrease in MDM2 protein level up to 10 uM after 24 hrs by Western blot analysis. The data set is classed as cell-based. The procedure, abridged: as §2
Chain of Cellular tumor antigen p53 (Homo sapiens) (P04637 whole entry, looked up): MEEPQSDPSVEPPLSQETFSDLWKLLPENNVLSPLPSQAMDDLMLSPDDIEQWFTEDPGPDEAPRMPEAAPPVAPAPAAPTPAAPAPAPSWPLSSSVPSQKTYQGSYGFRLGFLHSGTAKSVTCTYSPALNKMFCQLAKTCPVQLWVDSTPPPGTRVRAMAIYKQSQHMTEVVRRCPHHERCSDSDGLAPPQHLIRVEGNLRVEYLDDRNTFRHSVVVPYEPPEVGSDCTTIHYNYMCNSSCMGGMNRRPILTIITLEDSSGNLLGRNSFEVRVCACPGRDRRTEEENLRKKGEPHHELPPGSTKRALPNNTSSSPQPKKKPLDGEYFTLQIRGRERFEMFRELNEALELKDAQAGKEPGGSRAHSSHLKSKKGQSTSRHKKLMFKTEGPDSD
Data set [6] relates to T-24. Put plainly: Induction of apoptosis in human T24 cells assessed as early apoptotic cells at 10 uM by Annexin V-FITC/propidium iodide based flow cytometric analysis (reference value: 1.79%). The data set is classed as functional.
Data set [7] has as its system T-24. Put plainly: Induction of apoptosis in human T24 cells assessed as activation of caspase-3 at 1 uM by FITC-DEVD-FMK based flow cytometric analysis (reference value: 2.8%).
For data set [8], the system named is T-24. In words: Cell cycle arrest in human T24 cells assessed as effect on cyclin D expression up to 10 uM after 24 hrs by Western blot analysis. The format is functional, cell-based. The method, boiled down:
as §2

In data set [9] the test system is T-24. Put plainly: Induction of apoptosis in human T24 cells assessed as late apoptotic cells at 10 uM by Annexin V-FITC/propidium iodide based flow cytometric analysis (reference value: 0.193%). The format is functional.
In data set [10] the target is Cellular tumor antigen p53 (Homo sapiens) (UniProt P04637). In words: Induction of phospho-p53 accumulation in mitochondria of human T24 cells up to 10 uM after 24 hrs by Western blot method.
The test system of data set [11] is Mus musculus. Put plainly: Down regulation of Bak expression in BALB/C nude mouse xenografted with human T24 cells at 6 to 12 mg/kg, ip administered every 2 days for 16 days by immunoblot analysis.
Data set [12] has as its system J82. Put plainly: Cell cycle arrest in human J82 cells assessed as accumulation at S phase at 10 uM after 48 hrs by propidium iodide staining based FACS analysis (reference value: 46.79 %). The data set is classed as functional. The method, boiled down: (§3)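 Cells treated with 1−10 μM for 48 h, trypsinized, and fixed in 70% ethanol. Stained with 50 μg/mL propidium iodide and phase distribution analyzed by flow cytometry. Mean ± SD from three independent measurements.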

Data set [13] relates to Escherichia coli. In words: Induction of DNA damage in Escherichia coli pBR322 DNA assessed as effect on mobility rate at 1 to 10 uM after 1 hr by DNA relaxation assay. The method, boiled down: as §1
In data set [14] the test system is Mus musculus. Put plainly: Toxicity in BALB/C nude mouse xenografted with human HepG2 cells at 6 to 12 mg/kg, ip administered every 2 days for 16 days. The format is organism-based. To be noted: in vivo. The method, boiled down:
(§4)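 Male BALB/C nude mice with HepG2 flank xenografts, n = 6/group. Given ip 6 or 12 mg/kg every 2 days in 5% DMSO/saline; vehicle and HCPT 6 mg/kg as controls. Clinical signs, food intake and body weight monitored; tumour size and weight measured three times weekly.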
In general terms: In xenograft studies the graft and the host belong to different species.

For data set [15], the system named is T-24. In words: Effect on p53 expression in human T24 cells up to 10 uM after 24 hrs by Western blot analysis. The data set is classed as functional, cell-based. The procedure, abridged: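 T24 cells (3 × 10^5 per well) grown to 85–95% confluence, then exposed 24 h to 0–10 μM. Whole-cell extracts run on SDS-PAGE and blotted to nitrocellulose. Probed with the indicated antibodies and AP-linked anti-rabbit IgG, with ECL detection. Blots stripped and reprobed for β-actin as loading control.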

Data set [16] deals with HepG2. Put plainly: Antitumor activity against human HepG2 cells xenografted in BALB/C nude mouse assessed as tumor growth inhibition at 12 mg/kg, ip administered every 2 days for 16 days relative to control. The format is functional. To be noted: read-out: TGI. The method, boiled down:
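Male BALB/c nude mice, 6 weeks old, given subcutaneous flank injections of 5 × 10^6 HepG2 cells. Mice with 80−200 mm3 tumors randomized, n = 6 per group, and dosed ip every other day with 6 or 12 mg/kg. Vehicle 5% DMSO in saline; HCPT 6 mg/kg as positive control. Tumor volume (lw²/2) and body weight measured three times weekly.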

Data set [17] relates to T-24. In words: Effect on cell cycle distribution in human T24 cells assessed as late apoptotic cells at 10 uM after 1 hr by Annexin V-FITC/propidium iodide staining based FACS analysis relative to control. The data set is classed as functional.
Data set [18] concerns J82. In words: Cell cycle arrest in human J82 cells assessed as accumulation at G1 phase at 10 uM after 48 hrs by propidium iodide staining based FACS analysis (reference value: 42.29 %). The format is functional. The method, boiled down: as §3
The test system of data set [19] is Mus musculus. Put plainly: Toxicity in BALB/C nude mouse xenografted with human HepG2 cells assessed as effect on food consumption at 6 to 12 mg/kg, ip administered every 2 days for 16 days. The format is organism-based. Conditions: in vivo. The procedure, abridged:
as §4

Data set [20] deals with T-24. In words: Antiproliferative activity against human T24 cells by MTT assay. The data set is classed as functional, cell-based. The procedure, abridged:
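Cell lines cultured in RPMI 1640 with 10% FBS. Viability read by MTT (5 mg/mL, 4 h at 37 °C), with formazan dissolved in DMSO and absorbance taken at 490 nm. Viability (%) = A490 treated / A490 control × 100. IC50 taken from dose-response curves, from three independent experiments each run in triplicate.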

The test system of data set [21] is Mus musculus. In words: Toxicity in BALB/C nude mouse xenografted with human HepG2 cells assessed as change in body weight at 6 mg/kg, ip administered every 2 days for 16 days. The data set is classed as organism-based. Conditions: in vivo. The procedure, abridged: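 HepG2-xenografted male BALB/C nude mice treated ip at 6 mg/kg every 2 days; vehicle was 5% DMSO in saline. Body weight recorded three times weekly and at the end of treatment.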

For data set [22], the system named is HepG2. In words: Antitumor activity against human HepG2 cells xenografted in BALB/C nude mouse assessed as tumor growth inhibition at 6 mg/kg, ip administered every 2 days for 16 days relative to control. The format is functional. Conditions: read-out: TGI. The procedure, abridged:
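Male BALB/C nude mice, 6 weeks old, given subcutaneous flank injection of 5 × 10^6 HepG2 cells; tumors of 80−200 mm3 randomized, n = 6/group. Dosing ip every other day, vehicle 5% DMSO in saline (v/v). Tumor length and width measured three times a week, volume V = lw2/2; growth inhibition expressed versus vehicle group. Body weight also recorded.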

The subject of data set [23] is T-24. In words: Effect on light absorption in human T24 cells up to 10 uM after 1 hr at 490 nanometer. The data set is classed as functional, cell-based. The method, boiled down: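 T24 cells treated at 1−10 μM for 1 h, then absorbance read at 490 nm to check for interference with the MTT read-out.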

On to `CN(C)CCNc1nn2c(=O)c3cc(Br)ccc3nc2c2ccccc12`, for which the outcome in the data set with Escherichia coli [1], in the data set with T-24 [3], in the data set on T-24 [4], in the data set on T-24 [8], with Escherichia coli [13] and with T-24 [15] was inactive. Also, in the data set with T-24 [23], the outcome was inactive. Also, the Activity in the data set on T-24 [2] was 10.2%; with T-24 [6], 29.4%; in the data set on T-24 [7], 7%; in the data set on T-24 [9] it was 40.7%; with J82 [12], 64.2%; in the data set on Mus musculus [14], “Non-Toxic”. For the same molecule, the Activity is reported as 0% with T-24 [17], 12.13% in the data set with J82 [18], “Non-Toxic” in the data set with Mus musculus [19] and “Non-Toxic” with Mus musculus [21]. In addition, the outcome (in data set [5]; in data set [10]; with Mus musculus [11]) was Active. The inhibition in vivo at 12 mg/kg in the data set on HepG2 [16] turned out to be 61.3%. This molecule returned a half-maximal inhibitory concentration (IC50) in the data set with T-24 [20] of 3.09 µM. Also, the inhibition in vivo at 6 mg/kg in the data set with HepG2 [22] is 43.6%.

Broadly, the IC50 is the concentration at which inhibition is half-maximal. A low value points to higher potency.
